Assay results as given in ChEMBL document CHEMBL2169875, “Designing allosteric regulators of thrombin. Monosulfated benzofuran dimers selectively interact with Arg173 of exosite 2 to induce inhibition” (J Med Chem, 2012).
Calls of active or inactive are those of the source. The rule behind the calls is not given here.

Assays:
[1] = Inhibition of wild type human plasma alpha-thrombin assessed as spectrozyme TH hydrolysis after 10 mins in absence of exosite 1 ligand HirP
Summary of the method: (§1)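 Buffer was 20 mM Tris-HCl pH 7.4, 100 mM NaCl, 2.5 mM CaCl2, 0.1% PEG 8000. After 10 min, Spectrozyme TH was added and A405 read. Apparent IC50 and efficacy came from a logistic fit with all parameters floating.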

[2] = Inhibition of wild type human plasma alpha-thrombin assessed as spectrozyme TH hydrolysis after 10 mins in presence of 6.5 uM exosite 2 ligand FibP; format: cell-free; summary of the method: as §1
[3] = Inhibition of wild type human plasma alpha-thrombin assessed as spectrozyme TH hydrolysis after 10 mins in presence of 10 uM exosite 2 ligand H8; format: cell-free; summary of the method: as §1
[4] = Inhibition of recombinant thrombin Arg93,97,101Ala mutant expressed in BHK cells assessed as spectrozyme TH hydrolysis after 10 mins; format: cell-based
Summary of the method: (§2)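 Recombinant thrombins (wild type or Ala mutants) made as prothrombin-1 in BHK cells, purified by HPC4 immunoaffinity, activated, and active-site titrated. About 5 nM enzyme was incubated 10 min at 25 °C with inhibitor in 20 mM Tris-HCl pH 7.4, 100 mM NaCl, 2.5 mM CaCl2, 0.1% PEG 8000. Spectrozyme TH was then added, and the initial A405 rate was read. The dose-response of fractional residual activity was fitted to a logistic equation for IC50, Hill slope and efficacy.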

[5] = Partial competitive inhibition of wild type human plasma alpha-thrombin assessed as spectrozyme TH hydrolysis after 10 mins in presence of 48 uM exosite 2 ligand UFH; format: cell-free; summary of the method: as §1
[6] = Inhibition of recombinant thrombin Lys169Ala mutant expressed in BHK cells assessed as spectrozyme TH hydrolysis after 10 mins; format: cell-based; summary of the method: as §2
[7] = Inhibition of recombinant thrombin Lys235Ala mutant expressed in BHK cells assessed as spectrozyme TH hydrolysis after 10 mins; format: cell-based; summary of the method: as §2
Prothrombin [8] = target: T1, Prothrombin (Homo sapiens, UniProt P00734); test: Inhibition of recombinant wild type thrombin expressed in BHK cells assessed as spectrozyme TH hydrolysis at 0.25 to 12.5 mM after 10 mins; format: cell-based
A549 = test: Cytotoxicity against human A549 cells assessed as cell viability up to 420 uM after 120 hrs by MTT assay; format: cell-based; conditions: a549, 120 h
Summary of the method: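 A549 cells in DMEM with 10% heat-inactivated FBS were kept at 37 °C, 5% CO2. Cells were seeded at 30,000 per well for 4 h, then exposed to medium or varying compound concentrations (aqueous stock) for 120 h at 37 °C. MTT was added for 10 h, followed by SDS/DMF lysis for 10 h. Three experiments were run, analysed by one-way ANOVA with Dunnett's test.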

[9] = Inhibition of wild type human plasma alpha-thrombin assessed as spectrozyme TH hydrolysis after 10 mins in absence of exosite 2 ligand FibP; summary of the method: as §1
BHK = test: Inhibition of recombinant thrombin Arg93,97,101Ala mutant expressed in BHK cells assessed as spectrozyme TH hydrolysis at 0.25 to 12.5 mM after 10 mins; format: cell-based
[10] = Inhibition of recombinant thrombin Arg175Ala mutant expressed in BHK cells assessed as spectrozyme TH hydrolysis after 10 mins; format: cell-based; summary of the method: as §2
[11] = Inhibition of wild type human plasma alpha-thrombin assessed as spectrozyme TH hydrolysis after 10 mins by spectrophotometric analysis in absence of exosite 2 ligand UFH; summary of the method: as §1
Homo sapiens [12] = organism: Homo sapiens; test: Inhibition of wild type human plasma alpha-thrombin assessed as spectrozyme TH hydrolysis after 10 mins in presence of exosite 1 ligand HirP; format: cell-free; summary of the method: as §1
Coagulation factor X = Coagulation factor X (Homo sapiens, UniProt P00742); test: Inhibition of human plasma F10a assessed as spectrozyme TH hydrolysis after 10 mins
Coagulation factor X, sequence (P00742 41-179 limits assumed): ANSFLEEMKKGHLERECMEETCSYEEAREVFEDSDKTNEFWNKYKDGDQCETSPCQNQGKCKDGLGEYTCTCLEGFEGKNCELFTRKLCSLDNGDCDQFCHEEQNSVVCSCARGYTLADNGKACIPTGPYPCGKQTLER
Coagulation factor X, sequence (P00742 235-488 limits assumed): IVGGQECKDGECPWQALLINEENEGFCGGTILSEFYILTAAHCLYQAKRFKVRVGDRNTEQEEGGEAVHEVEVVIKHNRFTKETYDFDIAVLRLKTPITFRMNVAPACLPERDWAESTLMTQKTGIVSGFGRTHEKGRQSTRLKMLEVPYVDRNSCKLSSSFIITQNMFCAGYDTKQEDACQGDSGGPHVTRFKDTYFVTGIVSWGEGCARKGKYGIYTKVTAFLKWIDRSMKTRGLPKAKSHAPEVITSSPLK
Summary of the method: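 Chromogenic assay of human plasma factor Xa (4 nM final) at 25 °C in 20 mM Tris-HCl pH 7.4, 100 mM NaCl, 2.5 mM CaCl2, 0.1% PEG 8000. Inhibitor dilutions (from 0.25–12.5 mM stocks) incubated with enzyme 10 min, then 1 mM Spectrozyme TH stock added. Initial rate at 405 nm gave fractional residual activity. Fitting the logistic equation yielded apparent IC50, Hill slope and efficacy ΔY.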

[13] = Inhibition of wild type human plasma alpha-thrombin assessed as spectrozyme TH hydrolysis after 10 mins in absence of exosite 2 ligand H8; summary of the method: as §1
Prothrombin [14] = target: T1, Prothrombin; test: Inhibition of recombinant wild type thrombin expressed in BHK cells assessed as spectrozyme TH hydrolysis after 10 mins; format: cell-based; summary of the method: as §2
Homo sapiens [15] = organism: Homo sapiens; test: Binding affinity to human antithrombin by spectrofluorometric analysis

COC(=O)c1c(C)oc2cc(OC)c(OCc3oc4cc(OC)c(OS(=O)(=O)O)cc4c3C(=O)OC)cc12 gave an IC50 [1] of 31.9 µM.
In the case of CCOC(=O)c1c(C)oc2cc(OC)c(OCc3oc4cc(OC)c(OS(=O)(=O)[O-])cc4c3C(=O)OCC)cc12.[Na+], the IC50 [2] is reported as 118 µM, the IC50 [3] is reported as 3.7 µM and the IC50 [4] is reported as 5 µM. For the same molecule, the IC50 [5] was 36.1 µM, the IC50 [6] was 4.9 µM and the IC50 [7] was 4.9 µM. The inhibition (Prothrombin [8]) was 30%, the Activity (A549) was “Non-toxic” and the IC50 [9] was 7.9 µM. The inhibition (BHK) was 70%, the IC50 [10] was 4.9 µM and the IC50 [11] was 8.8 µM. The inhibition (Homo sapiens [12]) was “Active”, the IC50 (Coagulation factor X) was over 300 µM and the IC50 [13] was 2.7 µM. It also gave an IC50 [1] of 6.2 µM and an IC50 (Prothrombin [14]) of 5.5 µM.
With CCOC(=O)c1c(C)oc2cc(OC(C)C)c(OCc3oc4cc(OC(C)C)c(OS(=O)(=O)O)cc4c3C(=O)OCC)cc12 the IC50 [1] was 1.3 µM.
Work on CCOC(=O)c1c(C)oc2cc(OCC)c(OCc3oc4cc(OCC)c(OS(=O)(=O)O)cc4c3C(=O)OCC)cc12 yielded an IC50 [1] of 4.5 µM.
COCCOC(=O)c1c(C)oc2cc(OC)c(OCc3oc4cc(OC)c(OS(=O)(=O)O)cc4c3C(=O)OCCOC)cc12 gave an IC50 [1] of 16.9 µM.
Molecule COc1cc2oc(C)c(C(=O)O)c2cc1OCc1oc2cc(OC)c(OS(=O)(=O)O)cc2c1C(=O)O has an IC50 [1] of over 500 µM.
CO[C@H]1O[C@H](COS(=O)(=O)O)[C@@H](O[C@@H]2O[C@@H](C(=O)O)[C@@H](O[C@H]3O[C@H](COS(=O)(=O)O)[C@@H](O[C@@H]4O[C@H](C(=O)O)[C@@H](O[C@H]5O[C@H](COS(=O)(=O)O)[C@@H](O)[C@H](O)[C@H]5NS(=O)(=O)O)[C@H](O)[C@H]4O)[C@H](OS(=O)(=O)O)[C@H]3NS(=O)(=O)O)[C@H](O)[C@H]2OS(=O)(=O)O)[C@H](O)[C@H]1NS(=O)(=O)O showed an Activity (Homo sapiens [15]) of 50 nM.
